Tests used:
[1] = Selectivity index, ratio of CC50 for African green monkey Vero cells to IC50 for chloroquine sensitive Plasmodium falciparum 3D7; type: toxicity; conditions: for Ratio CC50/IC50: vero; for selectivity ratio: Vero cells, read-out: Ratio CC50/IC50
How it was run: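 SI was computed as Vero CC50 (72 hour MTT, nonlinear regression) divided by the 3D7 IC50. SYBR Green-I lysis buffer was added for 1 hour, and fluorescence was read at 485/530 nm. Logit regression gave IC50.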

Vero = assay: (§1) Cytotoxicity against African green monkey Vero cells after 72 hrs by MTT assay; type: cell-based; conditions: chlorocebus sabaeus, vero, 72 h
How it was run: (§2)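 Vero monkey kidney cells were exposed to a dilution series of test agents for 72 hour, with MTT as the detection reagent (modified Mosmann method). CC50 was derived by nonlinear regression of dose-response curves. Triplicate experiments.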

Plasmodium falciparum [2] = assay: Antimalarial activity against chloroquine resistant Plasmodium falciparum K1 after 72 hrs by SYBR green 1 dye based fluorescence assay; type: functional
How it was run: (§3)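 Compounds dissolved in DMSO at 5 mg/mL (stock), then two-fold serial dilutions. Lysis buffer with 2x SYBR Green-I was added for 1 h at 37 °C. Fluorescence read at 485/530 nm. IC50 by logit regression of dose-response curves, triplicate.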

Plasmodium falciparum [3] = assay: Antimalarial activity against chloroquine sensitive Plasmodium falciparum 3D7 after 72 hrs by SYBR green 1 dye based fluorescence assay; type: functional; how it was run: as §3
[4] = as §1; type: cell-based; conditions: chlorocebus sabaeus, Vero cells; how it was run: as §2
[5] = Plasmodium falciparum, K1, 72 h, read-out: IC50
[6] = Plasmodium falciparum, 3D7, 72 h, read-out: IC50

| Structure (SMILES) | Ratio CC50/IC50 [1] | CC50 (Vero) | IC50 (Plasmodium falciparum [2]; [5]) [nM] | selectivity ratio [1] | IC50 (Plasmodium falciparum [3]; [6]) [nM] | CC50 at 72 h [4] [nM] | IC50 (Plasmodium falciparum [2]) | IC50 (Plasmodium falciparum [3]) |
| --- | --- | --- | --- | --- | --- | --- | --- | --- |
| COc1cc(/C=C/C(=O)c2ccc(OCC3CO3)cc2)cc(OC)c1OC (stereo unspecified) | Not Active | Non-Toxic | – | – | – | – | – | – |
| O=C(/C=C/c1ccc(Cl)cc1)NCCNc1ccnc2cc(Cl)ccc12 | – | – | 44.1 | 357 | 19.4 | 6930 | – | – |
| COc1ccc(/C=C/C(=O)c2ccc(OCC(O)CNCCNc3ccnc4cc(Cl)ccc34)cc2)cc1OC (stereo unspecified) | – | – | 229 | 128 | 79.9 | 10200 | – | – |
| COc1cc(/C=C/C(=O)c2ccccc2OCC(=O)NCCNc2ccnc3cc(Cl)ccc23)cc(OC)c1OC | – | – | 224 | 56.7 | 69.1 | 3920 | – | – |
| COc1cc(OC)c(OC)cc1/C=C/C(=O)c1ccccc1OCC(=O)NCCNc1ccnc2cc(Cl)ccc12 | – | – | 161 | 130 | 94.1 | 12200 | – | – |
| COc1ccc(/C=C/C(=O)NCCNc2ccnc3cc(Cl)ccc23)cc1 | – | – | 59.4 | 1530 | 13.4 | 20600 | – | – |
| O=C(/C=C/c1ccco1)NCCNc1ccnc2cc(Cl)ccc12 | – | – | 101 | 6700 | 94 | 629000 | – | – |
| COc1ccc(/C=C/C(=O)c2ccc(OCC(O)CNCCNc3ccnc4cc(Cl)ccc34)cc2)cc1 (stereo unspecified) | – | – | 900 | 170 | 47.3 | 8030 | – | – |
| COc1cc(OC)c(OC)cc1/C=C/C(=O)NCCNc1ccnc2cc(Cl)ccc12 | – | – | 143 | 756 | 21.3 | 16100 | – | – |
| COc1ccc(/C=C/C(=O)c2ccccc2OCC(=O)NCCNc2ccnc3cc(Cl)ccc23)cc1 | – | – | 148 | 186 | 134 | 25000 | – | – |
| Cc1ccc(/C=C/C(=O)NCCNc2ccnc3cc(Cl)ccc23)cc1 | – | – | 48 | 182 | 22 | 4000 | – | – |
| COc1cc(/C=C/C(=O)c2ccc(OCC(O)CNCCNc3ccnc4cc(Cl)ccc34)cc2)cc(OC)c1OC (stereo unspecified) | – | – | 800 | 142 | 13.5 | 1910 | – | – |
| COc1ccc(/C=C/C(=O)c2ccccc2OCC(=O)NCCNc2ccnc3cc(Cl)ccc23)cc1OC | – | – | 134 | 55.3 | 96.1 | 5310 | – | – |
| O=C(COc1ccccc1C(=O)/C=C/c1ccc(Cl)cc1)NCCNc1ccnc2cc(Cl)ccc12 | – | – | 253 | 19.5 | 255 | 4980 | – | – |
| COc1cc(/C=C/C(=O)c2ccc(OCC(O)CNc3ccc4c(c3)OCO4)cc2)cc(OC)c1OC (stereo unspecified) | Not Active | Non-Toxic | – | – | – | – | Not Active | Not Active |
| COc1ccc(/C=C/C(=O)NCCNc2ccnc3cc(Cl)ccc23)cc1OC | – | – | 157 | 396 | 14.2 | 5600 | – | – |
| CC(=O)c1ccccc1OCC(=O)NCCNc1ccnc2cc(Cl)ccc12 | – | – | 1300 | 10200 | 10.4 | 106000 | – | – |

Reference: ChEMBL document CHEMBL4052633, “Cinnamoylated chloroquine analogues: A new structural class of antimalarial agents” (Eur J Med Chem, 2017)
